According to ChEMBL document CHEMBL1156940, “Modified cap group suberoylanilide hydroxamic acid histone deacetylase inhibitor derivatives reveal improved selective antileukemic activity” (J Med Chem, 2010):
Calls of active or inactive are those of the source. No cut-off for these calls is given here.

Assays:
U-937 = test: Antiproliferative activity against human U937 cells after 48 hrs by cell titer-glo assay; type: functional, cell-based; details: U-937, 48 h
Method in brief: (§1)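 Cells kept in RPMI-1640 with 10% FBS at 37 °C, 5% CO2. 10^4 suspension cells were plated immediately before dosing. Compounds were added at 0.1–100 µM, final 1% DMSO, with DMSO vehicle control, and incubated 48 h. CellTiter-Glo luminescence was read. EC50 is the dose reducing luminescence to 50% of untreated cultures.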

K562 = test: Antiproliferative activity against human K562 cells after 48 hrs by cell titer-glo assay; type: functional, cell-based; details: K562, 48 h; method in brief: as §1
Mus musculus [1] = test: Toxicity in FVB mouse assessed as mortality at 50 mg/kg, po administered 5 times per week for 2 weeks; type: organism-based; set-up: dose 50 mg/kg, route oral; details: in vivo, 336 h
Method in brief: (§2)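 8-week-old Fvb mice, SPF-housed in ventilated cages with acidified water, randomly assigned (n = 3 per group) to compound or solvent-only vehicle. Dosing was by oral gavage five times weekly for 2 weeks. Survival was monitored with body weight and blood counts during dosing, and deaths were also recorded during the month after treatment stopped.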

Mus musculus [2] = test: Toxicity in FVB mouse assessed as mortality at 50 mg/kg, po administered 5 times per week for 2 weeks measured up to 1 month; type: organism-based; set-up: dose 50 mg/kg, route oral; details: in vivo, 336 h; method in brief: as §2
Mus musculus [3] = test: Toxicity in FVB mouse assessed as effect on number of platelets at 50 mg/kg, po administered 5 times per week for 2 weeks measured during test (reference value: 454 +/- 93 10^3/mm^3); type: organism-based; set-up: dose 50 mg/kg, route oral; details: in vivo, 336 h
Method in brief: (§3)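 8-week-old FVB mice were housed specific-pathogen-free and randomly assigned, n = 3 per group. They received 50 mg/kg compound or vehicle alone by oral gavage, five times weekly for 2 weeks. Body weight and survival were monitored. Differential blood counts came from nonlethal retro-orbital bleeds before study (J-5), during study (J5) and at end point (J12). Values are means ± spread for n = 3.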

Mus musculus [4] = test: Toxicity in FVB mouse assessed as effect on number of platelets at 50 mg/kg, po administered 5 times per week for 2 weeks (reference value: 514 +/- 42.8 10^3/mm^3); type: organism-based; set-up: dose 50 mg/kg, route oral; details: in vivo, 336 h; method in brief: as §3
Mus musculus [5] = test: Toxicity in FVB mouse assessed as effect on mean platelet volume at 50 mg/kg, po administered 5 times per week for 2 weeks measured during test (reference value: 8.4 +/- 0.5 microm^3); type: organism-based; set-up: dose 50 mg/kg, route oral; details: in vivo, 336 h; method in brief: as §3
Mus musculus [6] = test: Toxicity in FVB mouse assessed as effect on mean platelet volume at 50 mg/kg, po administered 5 times per week for 2 weeks (reference value: 8.8 +/- 0.1 microm^3); type: organism-based; set-up: dose 50 mg/kg, route oral; details: in vivo, 336 h; method in brief: as §3
Mus musculus [7] = test: Toxicity in FVB mouse assessed as effect on number of RBC at 50 mg/kg, po administered 5 times per week for 2 weeks measured during test (reference value: 8.1 +/- 0.2 10^6/mm^3); type: organism-based; set-up: dose 50 mg/kg, route oral; details: in vivo, 336 h; method in brief: as §3
Mus musculus [8] = test: Toxicity in FVB mouse assessed as effect on number of RBC at 50 mg/kg, po administered 5 times per week for 2 weeks (reference value: 7.7 +/- 0.1 10^6/mm^3); type: organism-based; set-up: dose 50 mg/kg, route oral; details: in vivo, 336 h; method in brief: as §3
Mus musculus [9] = test: Toxicity in FVB mouse assessed as effect on mean cell volume of red cells at 50 mg/kg, po administered 5 times per week for 2 weeks measured during test (reference value: 43.7 +/- 0.4 microm^3); type: organism-based; set-up: dose 50 mg/kg, route oral; details: in vivo, 336 h; method in brief: as §3
Mus musculus [10] = test: Toxicity in FVB mouse assessed as effect on number of WBC at 50 mg/kg, po administered 5 times per week for 2 weeks measured during test (reference value: 9.1 +/- 0.2 10^3/mm^3); type: organism-based; set-up: dose 50 mg/kg, route oral; details: in vivo, 336 h; method in brief: as §3
Mus musculus [11] = test: Toxicity in FVB mouse assessed as effect on number of WBC at 50 mg/kg, po administered 5 times per week for 2 weeks (reference value: 9.1 +/- 0.2 10^3/mm^3); type: organism-based; set-up: dose 50 mg/kg, route oral; details: in vivo, 336 h; method in brief: as §3
Mus musculus [12] = test: Toxicity in FVB mouse assessed as effect on hematocrit at 50 mg/kg, po administered 5 times per week for 2 weeks measured during test; type: organism-based; set-up: dose 50 mg/kg, route oral; details: in vivo, 336 h; method in brief: as §3
Mus musculus [13] = test: Toxicity in FVB mouse assessed as effect on hematocrit at 50 mg/kg, po administered 5 times per week for 2 weeks; type: organism-based; set-up: dose 50 mg/kg, route oral; details: in vivo, 336 h; method in brief: as §3
Mus musculus [14] = test: Toxicity in FVB mouse assessed as effect on body weight at 50 mg/kg, po administered 5 times per week for 2 weeks measured during test; type: organism-based; set-up: dose 50 mg/kg, route oral; details: in vivo, 336 h; method in brief: as §3
Mus musculus [15] = test: Toxicity in FVB mouse assessed as effect on body weight at 50 mg/kg, po administered 5 times per week for 2 weeks; type: organism-based; set-up: dose 50 mg/kg, route oral; details: in vivo, 336 h; method in brief: as §3
Mus musculus [16] = test: Toxicity in FVB mouse assessed as effect on mean cell volume of red cells at 50 mg/kg, po administered 5 times per week for 2 weeks (reference value: 43.9 +/- 0.5 microm^3); details: in vivo, 336 h
SK-BR-3 = test: Antiproliferative activity against human SK-BR-3 cells after 48 hrs by cell titer-glo assay; type: functional, cell-based; details: SK-BR-3, 48 h
HT-29 = test: Antiproliferative activity against human HT-29 cells after 48 hrs by cell titer-glo assay; type: functional, cell-based; details: HT-29, 48 h
Jurkat = test: Antiproliferative activity against human Jurkat JA16 cells after 48 hrs by cell titer-glo assay; type: functional, cell-based
HL-60 = test: Antiproliferative activity against human HL60 cells after 48 hrs by cell titer-glo assay; type: functional, cell-based; details: HL-60, 48 h
[17] = Therapeutic ratio, EC50 for human PBMC to EC50 for human 937 cells; details: human PBMC versus human 937 cells
[18] = target: Histone deacetylase 1 (Homo sapiens) (UniProt Q13547); test: Inhibition of recombinant FLAG-tagged HDAC1 assessed as [3H]acetic acid release preincubated for 30 mins measured after 2 hrs by scintillation counting
Method in brief: (§4)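 FLAG-tagged HDAC1 or HDAC6 was immunopurified from stably expressing cell lines and washed in HDAC buffer (10 mM Tris-HCl pH 8.0, 10 mM NaCl, 10% glycerol). Enzyme was preincubated with inhibitor (1 µM) for 30 min at 4 °C, then given 20 000 cpm [3H]peracetylated H4 peptide for 2 h at 37 °C. The reaction was stopped with acetic acid/HCl, extracted into ethyl acetate, and released [3H]acetate counted by scintillation.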

[19] = target: T1, Protein deacetylase HDAC6 (Homo sapiens) (UniProt Q9UBN7); test: Inhibition of recombinant FLAG-tagged HDAC6 assessed as [3H]acetic acid release preincubated for 30 mins measured after 2 hrs by scintillation counting; method in brief: as §4
T1 sequence (whole entry): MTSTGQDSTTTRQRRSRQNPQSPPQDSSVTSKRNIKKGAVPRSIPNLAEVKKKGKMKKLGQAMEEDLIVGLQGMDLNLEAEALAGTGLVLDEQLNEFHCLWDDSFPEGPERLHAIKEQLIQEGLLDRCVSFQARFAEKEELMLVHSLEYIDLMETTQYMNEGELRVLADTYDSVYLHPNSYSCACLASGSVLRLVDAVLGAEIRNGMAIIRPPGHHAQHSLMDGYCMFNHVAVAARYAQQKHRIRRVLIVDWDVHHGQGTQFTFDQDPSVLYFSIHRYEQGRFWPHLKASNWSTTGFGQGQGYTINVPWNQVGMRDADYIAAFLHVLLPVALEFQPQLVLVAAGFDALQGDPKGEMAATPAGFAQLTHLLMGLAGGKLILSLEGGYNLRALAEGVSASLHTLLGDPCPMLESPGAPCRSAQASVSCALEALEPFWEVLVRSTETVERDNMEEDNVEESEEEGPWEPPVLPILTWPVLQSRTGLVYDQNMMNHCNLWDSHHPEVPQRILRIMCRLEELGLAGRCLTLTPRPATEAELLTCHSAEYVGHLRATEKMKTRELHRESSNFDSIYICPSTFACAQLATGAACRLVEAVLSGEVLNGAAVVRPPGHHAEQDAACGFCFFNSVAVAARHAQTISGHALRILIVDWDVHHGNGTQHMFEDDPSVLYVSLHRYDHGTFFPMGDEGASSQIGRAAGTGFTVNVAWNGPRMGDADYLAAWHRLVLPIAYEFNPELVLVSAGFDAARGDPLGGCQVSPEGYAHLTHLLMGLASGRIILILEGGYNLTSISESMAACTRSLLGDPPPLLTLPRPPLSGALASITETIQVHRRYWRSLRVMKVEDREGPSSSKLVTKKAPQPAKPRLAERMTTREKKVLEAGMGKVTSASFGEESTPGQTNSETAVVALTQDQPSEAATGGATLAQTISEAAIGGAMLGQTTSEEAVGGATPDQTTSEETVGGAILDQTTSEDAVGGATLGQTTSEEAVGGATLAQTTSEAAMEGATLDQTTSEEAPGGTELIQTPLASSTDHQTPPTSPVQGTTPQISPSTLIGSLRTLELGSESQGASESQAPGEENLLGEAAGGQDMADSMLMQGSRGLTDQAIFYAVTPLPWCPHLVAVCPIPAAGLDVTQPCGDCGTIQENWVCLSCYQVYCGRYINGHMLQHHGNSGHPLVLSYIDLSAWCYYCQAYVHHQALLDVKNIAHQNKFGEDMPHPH

Histone deacetylase 1 (Homo sapiens), sequence (Q13547 whole entry): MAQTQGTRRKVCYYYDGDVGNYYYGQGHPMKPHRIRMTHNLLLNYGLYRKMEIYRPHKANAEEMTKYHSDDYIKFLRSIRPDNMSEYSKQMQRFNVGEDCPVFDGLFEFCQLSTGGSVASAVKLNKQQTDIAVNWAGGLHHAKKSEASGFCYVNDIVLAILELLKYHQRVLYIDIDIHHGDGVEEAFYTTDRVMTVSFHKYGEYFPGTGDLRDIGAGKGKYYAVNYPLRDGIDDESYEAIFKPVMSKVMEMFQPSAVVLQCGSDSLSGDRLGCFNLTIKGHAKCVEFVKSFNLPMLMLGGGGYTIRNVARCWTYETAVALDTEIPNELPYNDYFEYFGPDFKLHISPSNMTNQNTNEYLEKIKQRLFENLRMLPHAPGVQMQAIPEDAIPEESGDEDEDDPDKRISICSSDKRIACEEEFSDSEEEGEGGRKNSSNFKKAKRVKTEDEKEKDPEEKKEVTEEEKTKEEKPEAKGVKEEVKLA

SMILES	EC50 (U-937) [nM]	EC50 (K562) [nM]	Activity (Mus musculus [1])	Activity (Mus musculus [2])	Activity (Mus musculus [3])	Activity (Mus musculus [4])	Activity (Mus musculus [5]) [um3]	Activity (Mus musculus [6]) [um3]	Activity (Mus musculus [7])	Activity (Mus musculus [8])	Activity (Mus musculus [9]) [um3]	Activity (Mus musculus [10])	Activity (Mus musculus [11])	Activity (Mus musculus [12]) [%]	Activity (Mus musculus [13]) [%]	Activity (Mus musculus [14]) [%]	Activity (Mus musculus [15]) [%]	Activity (Mus musculus [16]) [um3]	EC50 (SK-BR-3) [nM]	EC50 (HT-29) [nM]	also measured
O=C(CCCCCCC(=O)Nc1ccccc1)NO [VORINOSTAT]	820	2200	Non-toxic	Non-toxic	617 10^3/mm3	538 10^3/mm3	7.7	8.4	8.3 10^6/mm3	7.6 10^6/mm3	44.1	5.9 10^3/mm3	8.3 10^3/mm3	36.5	33.7	94.9	96.2	44.5			
O=C(CCCCCCC(=O)Nc1cc2ccc3cccc4ccc(c1)c2c34)NO	300	800																	1200	1400	EC50 (Jurkat): 180 nM; EC50 (HL-60): 350 nM; selectivity ratio [17]: 15; Activity [18]: Active; Activity [19]: Active
O=C(CCCCCCC(=O)Nc1ccc(I)cc1)NO	120	1300	Non-toxic	Non-toxic	478.3 10^3/mm3	537 10^3/mm3	8.6	8.7	8.02 10^6/mm3	6.9 10^6/mm3	43.9	7.5 10^3/mm3	7.5 10^3/mm3	35.2	30.2	99.7	97.8	43.7	1100	950	EC50 (Jurkat): 240 nM; EC50 (HL-60): 850 nM; selectivity ratio [17]: 30; Activity [18]: Active; Activity [19]: Active
